Assay results from ChEMBL document CHEMBL3272326, “Antitumor septacidin analogues” (J Med Chem, 1977).

Tests used:
L1210 [1] = experiment: Inhibition of RNA synthesis in mouse L1210 cells after 3 hrs by [3H]uridine incorporation assay; type: functional; conditions: L1210, 3 h, read-out: ED50 (the source's name)
Method in brief: (§1)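 Cultured lymphoid leukemia L1210 cells; nucleic acid synthesis inhibition measured by a previously reported procedure, modified by adding 1% Me2SO for solubility.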

L1210 [2] = experiment: Inhibition of DNA synthesis in mouse L1210 cells after 3 hrs by [3H]thymidine incorporation assay; type: functional; conditions: L1210, 3 h, read-out: ED50 (the source's name); method in brief: as §1
Calf thymus DNA = experiment: Binding affinity to calf thymus helical DNA assessed as change in melting temperature by […] analysis; type: nucleic-acid assay; conditions: Bos taurus
Method in brief: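 Helix–coil transition temperature shift of isolated helical DNA in solution. Modified procedure: 0.010 M phosphate buffer with 10⁻⁵ M EDTA, pH 7.0, plus 5% Me2SO to solubilize compound.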

P388 (Mus musculus) [3] = experiment: Antitumor activity against mouse P388 cells allografted in mouse assessed as tumor growth inhibition at optimum dose administered qd from day 1 to 9 relative to control
P388 (Mus musculus) [4] = experiment: Antitumor activity against mouse P388 cells allografted in mouse assessed as optimum dose administered qd from day 1 to 9
L1210 [5] = experiment: Cytotoxicity against mouse L1210 cells; type: functional, cell-based; conditions: read-out: I50
Salmonella typhimurium [6] = experiment: Mutagenicity in Salmonella typhimurium TA1536 by Ames test in presence of S9 fraction; type: toxicity, organism-based; conditions: salmonella enterica subsp. enterica serovar typhimurium
Method in brief: (§2)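 Salmonella plate mutagenicity test; compounds tested at levels up to 1 μmol per plate.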

Salmonella typhimurium [7] = experiment: Mutagenicity in Salmonella typhimurium TA1535 by Ames test; type: toxicity, organism-based; conditions: salmonella enterica subsp. enterica serovar typhimurium; method in brief: as §2
Salmonella typhimurium [8] = experiment: Mutagenicity in Salmonella typhimurium TA1537 by Ames test; type: toxicity, organism-based; conditions: salmonella enterica subsp. enterica serovar typhimurium; method in brief: as §2
Salmonella typhimurium [9] = experiment: Mutagenicity in Salmonella typhimurium TA1536 by Ames test; type: toxicity, organism-based; conditions: salmonella enterica subsp. enterica serovar typhimurium; method in brief: as §2
Salmonella typhimurium [10] = experiment: Mutagenicity in Salmonella typhimurium TA1538 by Ames test in presence of S9 fraction; type: toxicity, organism-based; conditions: salmonella enterica subsp. enterica serovar typhimurium; method in brief: as §2
Salmonella typhimurium [11] = experiment: Mutagenicity in Salmonella typhimurium TA1535 by Ames test in presence of S9 fraction; type: toxicity, organism-based; conditions: salmonella enterica subsp. enterica serovar typhimurium; method in brief: as §2
Salmonella typhimurium [12] = experiment: Mutagenicity in Salmonella typhimurium TA1537 by Ames test in presence of S9 fraction; type: toxicity, organism-based; conditions: salmonella enterica subsp. enterica serovar typhimurium; method in brief: as §2
Salmonella typhimurium [13] = experiment: Mutagenicity in Salmonella typhimurium TA1538 by Ames test; type: toxicity, organism-based; conditions: salmonella enterica subsp. enterica serovar typhimurium; method in brief: as §2

Structure (SMILES)	EC50 (L1210 [1]) [µM]	EC50 (L1210 [2]) [µM]	ΔTm (Calf thymus DNA) [°C]	T/C (P388 (Mus musculus) [3]) [%]	Activity (P388 (Mus musculus) [4]) [mg/kg]	IC50 (L1210 [5]) [µM]	Activity (Salmonella typhimurium [6])	Activity (Salmonella typhimurium [7])	Activity (Salmonella typhimurium [8])	Activity (Salmonella typhimurium [9])	Activity (Salmonella typhimurium [10])	Activity (Salmonella typhimurium [11])	Activity (Salmonella typhimurium [12])	Activity (Salmonella typhimurium [13])
CCCCCCCCCCCCCCCCC(NC(C)=O)C(=O)N[C@@H]1[C@@H](O)[C@H](O)[C@@H](Nc2ncnc3[nH]cnc23)O[C@H]1C (stereo partly specified)	> 1000	> 1000												
CC(C)CCCCCCCCCCCCC(=O)NCC(=O)N[C@@H]1[C@@H](O)[C@H](O)[C@@H](Nc2ncnc3[nH]cnc23)O[C@H]1C	1.1	1.8	0.6	160	1	> 20								
CC(C)CCCCCCCCCCCCC(=O)N[C@@H]1[C@@H](O)[C@H](O)[C@@H](Nc2ncnc3[nH]cnc23)O[C@H]1C	> 1000	> 1000	0.5	< 125	0.5	> 100	Non-toxic	Non-toxic	Non-toxic	Non-toxic	Non-toxic	Non-toxic	Non-toxic	Non-toxic
CC(C)CCCCCCCCCCCCC(=O)NCC(=O)N[C@@H]1[C@@H](O)[C@H](O)[C@@H](Nc2ncnc3[nH]cnc23)O[C@H]1C(O)CO (stereo partly specified)	1	0.4		154	0.5	> 5								
COc1cccc2c1C(=O)c1c(O)c3c(c(O)c1C2=O)C[C@@](O)(C(=O)CO)C[C@@H]3O[C@H]1C[C@H](N)[C@H](O)[C@H](C)O1 [DOXORUBICIN]	0.67	1.5	13.6	193	1	0.032								

Continued, in another order:

EC50 (L1210 [1]) [µM]	EC50 (L1210 [2]) [µM]	ΔTm (Calf thymus DNA) [°C]	Structure (SMILES)	T/C (P388 (Mus musculus) [3]) [%]	Activity (P388 (Mus musculus) [4]) [mg/kg]	IC50 (L1210 [5]) [µM]	Activity (Salmonella typhimurium [6])	Activity (Salmonella typhimurium [7])	Activity (Salmonella typhimurium [8])	Activity (Salmonella typhimurium [9])	Activity (Salmonella typhimurium [10])	Activity (Salmonella typhimurium [11])	Activity (Salmonella typhimurium [12])	Activity (Salmonella typhimurium [13])
> 1000	> 1000	0.4	CCOCCC(=O)NCC(=O)N[C@@H]1[C@@H](O)[C@H](O)[C@@H](Nc2ncnc3[nH]cnc23)O[C@H]1CO	< 125	3.1	> 500								
1.6	2.5	3.6	CCCCCCCCCCCCCCCC(=O)NCC(=O)N[C@@H]1[C@@H](O)[C@H](O)[C@@H](Nc2ncnc3[nH]cnc23)O[C@H]1CO	136	0.5	> 100								
0.69	1.6	1.7	CC(C)CCCCCCCCCCCCC(=O)NCC(=O)N[C@@H]1[C@@H](O)[C@H](O)[C@@H](Nc2ncnc3[nH]cnc23)O[C@H]1CO	149	0.5	> 10	Non-toxic	Non-toxic	Non-toxic	Non-toxic	Non-toxic	Non-toxic	Non-toxic	Non-toxic
18	29		CCCCCCCCCCCC(=O)NCC(=O)N[C@@H]1[C@@H](O)[C@H](O)[C@@H](Nc2ncnc3[nH]cnc23)O[C@H]1C	137	1	> 10								
> 1000	> 1000		CCOCCC(=O)NCC(=O)N[C@@H]1[C@@H](O)[C@H](O)[C@@H](Nc2ncnc3[nH]cnc23)O[C@H]1C	< 125	3.1	> 500								
> 1000	> 1000		CCCCCC(=O)NCC(=O)N[C@@H]1[C@@H](O)[C@H](O)[C@@H](Nc2ncnc3[nH]cnc23)O[C@H]1C	< 125	0.5	250	Non-toxic	Non-toxic	Non-toxic	Non-toxic	Non-toxic	Non-toxic	Non-toxic	Non-toxic
5.5	20	0.5	CCCCCCCCCCCC(=O)NCC(=O)N[C@@H]1[C@@H](O)[C@H](O)[C@@H](Nc2ncnc3[nH]cnc23)O[C@H]1CO	133	1	3	Non-toxic	Non-toxic	Non-toxic	Non-toxic	Non-toxic	Non-toxic	Non-toxic	Non-toxic
